Results of several laboratories.
Compare with care: the assays were run in different laboratories.
Effect on: metabolic stability
Species: human

| SMILES | test system | conditions | measurement | value |
| --- | --- | --- | --- | --- |
| Cn1nc2c(=O)n(C3CC3)ccc2c1[C@](O)(c1cnc(C(F)(F)F)c(Cl)c1)C(F)(F)F | hepatocytes | 0.5 µM, pH 7.4 | hepatocyte CLint | 0.5 µL/min/10⁶ cells |
| CCOc1ccc2ccc(=O)oc2c1 | hepatocytes | 1 µM | hepatocyte CLint | 60.6 µL/min/10⁶ cells |
| O=C(O)Cc1ccccc1Nc1c(Cl)cccc1Cl | hepatocytes | 0.5 µM, pH 7.4 | hepatocyte CLint | 98.2 µL/min/10⁶ cells |
| O=c1ccc2ccc(O)cc2o1 | hepatocytes | 1 µM | hepatocyte CLint | 56 µL/min/10⁶ cells |
| CCOc1ccc(NC(C)=O)cc1 | liver microsomes | – | microsomal CLint | 20.7 µL/min/mg |
| CCC(CC)COC(=O)[C@H](C)N[P@](=O)(OC[C@@H]1C[C@@H](O)[C@H](n2cnc3c(N)ncnc32)O1)Oc1ccccc1 | liver microsomes | 1 µM | microsomal CLint | 2120 µL/min/mg |
| CC(C)C[C@H](NC(=O)[C@@H]1COCCCCCC(=O)N2CC(F)(F)C[C@H]2C(=O)N1)C(=O)[C@@]1(C)CO1 | liver microsomes | 2 µM, 1 h | scaled CLint | 57.6 mL/min/kg |
| CCn1cnc2c([C@@](O)(CC)c3ccc(C(F)(F)F)nc3)n(C)nc2c1=O | liver microsomes | 0.5 µM, pH 7.4 | microsomal CLint | < 3 µL/min/mg |
| CCC(CC)COC(=O)[C@H](C)N[P@](=O)(OC[C@@H]1C[C@@H](O)[C@H](n2cnc3c(N)nc(F)nc32)O1)Oc1ccccc1 | liver microsomes | 1 µM | microsomal CLint | 1230 µL/min/mg |
| CC[C@@](O)(c1cnc(C(F)(F)F)c(Cl)c1)c1c2ccn(C3CC3)c(=O)c2nn1C | hepatocytes | 0.5 µM, pH 7.4 | hepatocyte CLint | 1.6 µL/min/10⁶ cells |
| C[C@]1(C(=O)[C@H](Cc2ccccc2)NC(=O)[C@@H]2Cc3ccc(cc3)OCCCCCCCC(=O)N3CCC[C@H]3C(=O)N2)CO1 | liver microsomes | 2 µM, 1 h | scaled CLint | 927 mL/min/kg |
| CCn1ccc2c([C@](O)(c3cnc(C(F)(F)F)c(Cl)c3)C3CC3)n(C)nc2c1=O | liver microsomes | 0.5 µM, pH 7.4 | microsomal CLint | < 3 µL/min/mg |
| CC(C)C[C@H](NC(=O)[C@H](CCc1ccccc1)NC(=O)CN1CCOCC1)C(=O)N[C@@H](Cc1ccccc1)C(=O)N[C@@H](CC(C)C)C(=O)[C@@]1(C)CO1 | liver microsomes | 2 µM, 1 h | scaled CLint | 931 mL/min/kg |
| CC1(CN)CCN(c2cnc3c(Sc4ccncc4Cl)n[nH]c3n2)CC1 | liver microsomes | – | scaled CLint | 34 mL/min/kg |
| O=c1ccc2ccc(O)cc2o1 | liver microsomes | – | scaled CLint | 939 mL/min/kg |
| CCN(CCN)c1ccc(Nc2cc(NC3CC3)n3ncc(C#N)c3n2)cc1-n1cnnc1 | hepatocytes | 1 µM, serum-free | scaled CLint | < 6.9 mL/min/kg |
| CC[N+]1(C)CCN(c2ccc(NC(=O)c3cccc(C)n3)cc2)CC1 | liver microsomes | – | microsomal CLint | < 3 µL/min/mg |
| O=c1ccc2cc(O)ccc2o1 | liver microsomes | – | microsomal CLint | 22 µL/min/mg |
| CC(C)C[C@H](NC(=O)[C@@H]1COCCCCCC(=O)NCC(=O)N2CCC[C@H]2C(=O)N1)C(=O)[C@@]1(C)CO1 | liver microsomes | 2 µM, 1 h | scaled CLint | 22.5 mL/min/kg |
